How the values were obtained:
[1] = biological target: T1, Kappa-type opioid receptor (Homo sapiens, UniProt P41145); assay: Binding affinity towards cloned human Opioid receptor kappa 1 in CHO cell membranes.; type: cell-based
[2] = biological target: T2, Delta-type opioid receptor (Homo sapiens, UniProt P41143); assay: (§1) Binding affinity towards cloned human Opioid receptor delta 1 in CHO cell membranes.; type: cell-based
Procedure, shortened: (§2)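 Membranes from CHO cells stably expressing cloned human µ, δ or κ receptors in 50 mM Tris-HCl pH 7.8 with EGTA, MgCl2 and protease inhibitors. 50-100 µg protein with 1.0 nM [3H]diprenorphine, 60 min at room temperature. Filtered on PEI/BSA-treated GF/B and counted by scintillation. Nonspecific binding with 10 µM naloxone. Four-parameter one-site fit, Ki by Cheng-Prusoff.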

Mu-type opioid receptor = Mu-type opioid receptor (Homo sapiens, UniProt P35372); assay: Binding affinity towards cloned human Opioid receptor mu 1 in CHO cell membranes.; type: cell-based; procedure, shortened: as §2
Mu-type opioid receptor, sequence (P35372 whole entry): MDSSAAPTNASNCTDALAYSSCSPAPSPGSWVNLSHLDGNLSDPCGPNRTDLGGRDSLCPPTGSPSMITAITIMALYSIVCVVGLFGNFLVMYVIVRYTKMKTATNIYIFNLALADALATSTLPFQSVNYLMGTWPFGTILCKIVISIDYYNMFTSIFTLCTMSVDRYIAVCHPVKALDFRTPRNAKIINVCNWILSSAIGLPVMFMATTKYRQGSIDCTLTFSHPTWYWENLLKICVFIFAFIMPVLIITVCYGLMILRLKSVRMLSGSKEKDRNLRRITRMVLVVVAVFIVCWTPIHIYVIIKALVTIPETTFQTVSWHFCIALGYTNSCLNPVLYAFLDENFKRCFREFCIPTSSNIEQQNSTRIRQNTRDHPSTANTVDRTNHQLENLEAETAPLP

[3] = biological target: T1, Kappa-type opioid receptor; assay: Binding affinity at Opioid receptor kappa 1 by to cloned human opioid receptors expressed in CHO cell membranes
Procedure, shortened: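 Membranes from CHO cells stably expressing cloned human κ receptor; 50-100 µg protein in 50 mM Tris-HCl pH 7.8 with EGTA, MgCl2 and protease inhibitors. […] Nonspecific binding with 10 µM naloxone. Filtration and scintillation counting; Ki by Cheng-Prusoff.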

[4] = Antagonist activity determined in the [35S]GTP-gamma-S, binding assay relative to 25 nM [D-Ala3] Dyn A (1-11)-NH2.; type: functional
[5] = Antagonist activity determined in the [35S]GTP-gamma-S, binding assay relative to 50 nM U50,488; type: functional
Cavia porcellus [6] = species on record: Cavia porcellus; assay: Tested for agonist or antagonist properties in guinea pig ileum by (GPI) assay.
[7] = biological target: T1, Kappa-type opioid receptor; assay: Binding affinity of Opioid receptor kappa 1 to cloned human opioid receptor in CHO cell membrane.; type: cell-based; procedure, shortened: as §2
Cavia porcellus [8] = species on record: Cavia porcellus; assay: Antagonist activity determined in the guinea pig assay against U50,488 at 1 uM; type: functional
Procedure, shortened: (§3)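 Electrically stimulated guinea pig ileum. Antagonist held at a fixed concentration of 1 µM. IC50 of the reference agonist (U50,488 or [D-Ala3]Dyn A(1-11)-NH2, as the line names) was measured with and without antagonist. Ke was calculated from the shift.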

Cavia porcellus [9] = species on record: Cavia porcellus; assay: Antagonist activity determined in the guinea pig assay against [D-Ala3] Dyn A (1-11)-NH2 at 1 uM; type: functional; procedure, shortened: as §3
[10] = biological target: T2, Delta-type opioid receptor; assay: as §1; type: cell-based; remark: listed apart in the source
Procedure, shortened: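 Membranes from CHO cells stably expressing cloned human δ receptor; 50-100 µg protein. […] Nonspecific binding with 10 µM naloxone. Filter-bound counts; Ki via Cheng-Prusoff from a one-site fit.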

[11] = biological target: T1, Kappa-type opioid receptor; assay: Human kOpioid receptor kappa 1 mediated stimulation of [35S]- GTPgammaS binding in CHO cells (Agonist potency).; type: cell-based
Procedure, shortened: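 Human κ-CHO membranes (50-150 µg) with 80-100 pM [35S]GTPγS, 30 µM GDP and 100 mM NaCl in Tris-HCl pH 7.8; 1 h at 30 °C, then filtration and counting. EC50 from a nonlinear fit of an agonist concentration series. Maximal response at 10 µM expressed relative to U50,488 (100%).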

Cavia porcellus [12] = species on record: Cavia porcellus; assay: Tested for antagonist activity in guinea pig ileum by (GPI) assay.; type: functional, organism-based
Procedure, shortened: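 Electrically evoked contractions of guinea pig ileum. Ke calculated from IC50 of reference agonist (U50,488 or [D-Ala3]Dyn A(1-11)-NH2), measured with and without a fixed concentration of antagonist.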

[13] = Tested for maximum agonist response at concentration 10 uM, relative to that with standard agonist U50,488.; type: functional
Procedure, shortened: (§4)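 κ-expressing CHO membranes (50-150 µg) in 50 mM Tris HCl pH 7.8 with 80-100 pM [35S]GTPγS, 30 µM GDP, 100 mM NaCl and 5.0 mM MgCl2, 1 h at 30 °C. Filtered and counted. Agonist concentration series gave EC50 by nonlinear regression. Maximal response at 10 µM expressed relative to U50,488 set as 100%.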

[14] = biological target: T1, Kappa-type opioid receptor; assay: Human Opioid receptor kappa 1 mediated stimulation of [35S]- GTPgammaS binding in CHO cells (Agonist potency).; type: cell-based; procedure, shortened: as §4
Cavia porcellus [15] = species on record: Cavia porcellus; assay: Tested for agonist or antagonist properties in guinea pig ileum a (GPI) assay.; type: functional, organism-based

T2 sequence (P41143 whole entry): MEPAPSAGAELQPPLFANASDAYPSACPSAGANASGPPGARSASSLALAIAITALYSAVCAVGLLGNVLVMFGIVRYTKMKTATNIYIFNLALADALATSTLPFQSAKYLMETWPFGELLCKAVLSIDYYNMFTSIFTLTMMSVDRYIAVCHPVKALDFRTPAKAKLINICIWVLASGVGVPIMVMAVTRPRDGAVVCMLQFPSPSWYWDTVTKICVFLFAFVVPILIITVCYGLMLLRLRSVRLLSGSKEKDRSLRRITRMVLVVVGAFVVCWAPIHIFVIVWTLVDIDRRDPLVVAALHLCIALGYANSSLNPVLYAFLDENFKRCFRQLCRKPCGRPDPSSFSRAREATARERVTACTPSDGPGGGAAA
T1 sequence (P41145 whole entry): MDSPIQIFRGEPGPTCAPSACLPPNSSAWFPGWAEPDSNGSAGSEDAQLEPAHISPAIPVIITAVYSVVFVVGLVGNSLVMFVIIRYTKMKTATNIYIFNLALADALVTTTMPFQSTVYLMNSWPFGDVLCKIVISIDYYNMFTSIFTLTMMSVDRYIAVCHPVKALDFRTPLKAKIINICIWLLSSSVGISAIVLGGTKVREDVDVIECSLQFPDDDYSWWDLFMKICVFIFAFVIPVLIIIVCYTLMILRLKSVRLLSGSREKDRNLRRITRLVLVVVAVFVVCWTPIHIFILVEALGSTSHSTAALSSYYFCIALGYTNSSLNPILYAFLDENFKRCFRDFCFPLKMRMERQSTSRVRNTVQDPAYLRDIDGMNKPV

| SMILES | Ki [1] [nM] | Ki [2] [nM] | Ki (Mu-type opioid receptor) [nM] | IC50 [5] [nM] | further results |
| --- | --- | --- | --- | --- | --- |
| CC[C@H](C)[C@H](NC(=O)[C@H](CCCN=C(N)N)NC(=O)[C@H](CCCN=C(N)N)NC(=O)[C@H](CC(C)C)NC(=O)[C@H](Cc1ccccc1)NC(=O)[C@@H]1CCCN1C(=O)CNC(=O)[C@@H](N)Cc1ccc(O)cc1)C(=O)N[C@@H](CCCN=C(N)N)C(=O)N1CCC[C@H]1C(=O)N[C@@H](CCCCN)C(N)=O | 2.7 | 8800 | 5700 | 380 | Ki [3]: 7.5 nM; IC50 [4]: 1400 nM |
| CC[C@H](C)[C@H](NC(=O)[C@H](CCCN=C(N)N)NC(=O)[C@H](CCCN=C(N)N)NC(=O)[C@H](CC(C)C)NC(=O)[C@H](Cc1ccccc1)NC(=O)[C@H]1CCCN1C(=O)CNC(=O)[C@@H](N)Cc1ccc(O)cc1)C(=O)N[C@@H](CCCN=C(N)N)C(=O)N1CCC[C@H]1C(=O)N[C@@H](CCCCN)C(N)=O | 160 | 7100 | 8300 | 2200 | – |
| CC[C@H](C)[C@H](NC(=O)[C@H](CCCN=C(N)N)NC(=O)[C@H](CCCN=C(N)N)NC(=O)[C@H](CC(C)C)NC(=O)[C@H](Cc1ccccc1)NC(=O)[C@@H](C)NC(=O)CNC(=O)[C@@H](N)Cc1ccc(O)cc1)C(=O)N[C@@H](CCCN=C(N)N)C(=O)N1CCC[C@H]1C(=O)N[C@@H](CCCCN)C(N)=O | – | – | – | – | IC50 (Cavia porcellus [6]): 2.38 nM |
| CC[C@H](C)[C@H](NC(=O)[C@H](CCCNC(=N)N)NC(=O)[C@H](CCCNC(=N)N)NC(=O)[C@H](CC(C)C)NC(=O)[C@H](Cc1ccccc1)NC(=O)CNC(=O)[C@@H]1CCCN1C(=O)[C@@H](N)Cc1ccc(O)cc1)C(=O)N[C@@H](CCCNC(=N)N)C(=O)N1CCC[C@H]1C(=O)N[C@@H](CCCCN)C(N)=O | 94 | 6800 | 3200 | 760 | – |
| CC[C@H](C)[C@H](NC(=O)[C@H](CCCN=C(N)N)NC(=O)[C@H](CCCN=C(N)N)NC(=O)[C@H](CC(C)C)NC(=O)[C@H](Cc1ccccc1)NC(=O)CNC(=O)[C@H]1CCCN1C(=O)[C@@H](N)Cc1ccc(O)cc1)C(=O)N[C@@H](CCCN=C(N)N)C(=O)N1CCC[C@H]1C(=O)N[C@@H](CCCCN)C(N)=O | 65 | 3900 | 1700 | 940 | – |
| CC[C@@H](C)[C@@H](NC(=O)CNC(=O)[C@@H](N)Cc1ccc(O)cc1)C(=O)N[C@@H](Cc1ccccc1)C(=O)N[C@@H](CC(C)C)C(=O)N[C@@H](CCCN=C(N)N)C(=O)N[C@@H](CCCN=C(N)N)C(=O)N[C@H](C(=O)N[C@@H](CCCN=C(N)N)C(=O)N1CCC[C@H]1C(=O)N[C@@H](CCCCN)C(N)=O)[C@@H](C)CC | – | – | – | – | Ki [7]: 55 nM |
| Oc1ccc2c3c1O[C@H]1c4[nH]c5c(c4C[C@@]4(O)[C@@H](C2)N(CC2CC2)CC[C@]314)C[C@@]1(O)[C@H]2Cc3ccc(O)c4c3[C@@]1(CCN2CC1CC1)[C@H]5O4 [NORBINALTORPHIMINE] | – | – | – | 4.6 | Ke (Cavia porcellus [8]): 0.357 nM; Ke (Cavia porcellus [9]): 0.572 nM; IC50 [4]: 4.7 nM |
| CC[C@H](C)[C@H](NC(=O)[C@H](CCCN=C(N)N)NC(=O)[C@H](CCCN=C(N)N)NC(=O)[C@H](CC(C)C)NC(=O)[C@H](Cc1ccccc1)NC(=O)CNC(=O)CNC(=O)[C@@H](N)Cc1ccc(O)cc1)C(=O)N[C@@H](CCCN=C(N)N)C(=O)N1CCC[C@H]1C(=O)N[C@@H](CCCCN)C(N)=O | 0.074 | – | 7.6 | – | Ki [10]: 2.9 nM; EC50 [11]: 0.74 nM; IC50 (Cavia porcellus [12]): 0.376 nM; Max agonist response [13]: 73% |
| CC[C@H](C)[C@H](NC(=O)[C@H](CCCNC(=N)N)NC(=O)[C@H](CCCNC(=N)N)NC(=O)[C@H](CC(C)C)NC(=O)[C@H](Cc1ccccc1)NC(=O)[C@@H](C)NC(=O)CNC(=O)[C@@H](N)Cc1ccc(O)cc1)C(=O)N[C@@H](CCCNC(=N)N)C(=O)N1CCC[C@H]1C(=O)N[C@@H](CCCCN)C(N)=O | 0.15 | – | 67 | – | EC50 [14]: 6.1 nM |
| CCC[C@H](NC(=O)[C@H](Cc1ccccc1)NC(=O)CNC(=O)CNC(=O)[C@H](Cc1ccc(O)cc1)NCc1ccccc1)C(=O)N[C@@H](CCCN=C(N)N)C(=O)N[C@@H](CCCN=C(N)N)C(=O)N[C@H](C(=O)N[C@@H](CCCN=C(N)N)C(=O)N1CCCC1C(=O)N[C@@H](CCCCN)C(N)=O)[C@@H](C)CC (stereo in doubt) | – | – | – | – | IC50 (Cavia porcellus [15]): 990 nM |

— ChEMBL document CHEMBL1133465, “[Pro(3)]Dyn A(1-11)-NH(2): a dynorphin analogue with high selectivity for the kappa opioid receptor” (J Med Chem, 2000)
